This passage reports Activity and pKb results from ChEMBL document CHEMBL5661984, “Allosteric ligands for the pharmacologically dark receptors GPR68 and GPR65” (Nature, 2015).

Usually pKb stands for the Kb on a negative log10 scale, so that one unit is a factor of ten.

Assay [1] concerns the target T1, G-protein coupled receptor 68 (Homo sapiens, UniProt Q15743). Briefly: Positive allosteric modulator activity at HA-tagged GPR68 expressed in human HEK293T cells assessed as activation of p42/p44 MAP kinase at pH 7.4 by immunoblotting analysis. Particulars: filed as positive allosteric modulator. The format is cell-based. The gist of the method:
(§1)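 HEK293 cells stably expressing N-terminal HA-tagged human GPR68 (vector-only line as control), selected with 250 μg/ml G418. Confluent cells were switched to Hams-F12 at pH 8.0 or 7.4 for 1 h, then given vehicle or 50 μM compound for 10 min. Lysate immunoblots were probed for HA, total VASP, p-p42/p44 and β-actin, read with infrared-fluorophore secondaries.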
For orientation: In western blotting, separated proteins are transferred to a membrane and probed.

For assay [2], the target named is G-prodeshotein coupled receptor 4 (Homo sapiens) (UniProt P46093). Kind of assay: Positive allosteric modulator activity at human GPR4 expressed in yeast assessed as Gq-yeast growth stimulation at 10 uM by microplate reader analysis. The gist of the method: (§2)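 Gq-coupled yeast strain expressing receptor, in SD-His-Ura medium (pH 5.4) with 3-amino-1,2,4-triazole at a level giving moderate ligand-free growth (OD 0.2–0.6). Compound at 10 μM final, in triplicate. Starting OD600 0.02; growth 2–5 days at 30°C, read as OD600. Values are 100 × (well OD600 − plate median), given as % growth stimulation, mean ± SEM of three wells.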
Sequence of G-prodeshotein coupled receptor 4 (Homo sapiens) (P46093 whole entry, looked up): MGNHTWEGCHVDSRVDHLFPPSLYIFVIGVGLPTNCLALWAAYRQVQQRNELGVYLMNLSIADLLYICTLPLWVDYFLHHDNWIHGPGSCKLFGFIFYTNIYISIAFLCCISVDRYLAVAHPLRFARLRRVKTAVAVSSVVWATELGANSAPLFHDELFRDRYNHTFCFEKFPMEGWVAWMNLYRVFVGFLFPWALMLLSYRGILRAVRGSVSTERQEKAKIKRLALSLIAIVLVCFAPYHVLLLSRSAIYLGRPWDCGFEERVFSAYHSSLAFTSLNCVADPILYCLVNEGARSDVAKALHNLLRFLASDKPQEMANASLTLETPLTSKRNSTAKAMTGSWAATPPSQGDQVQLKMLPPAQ

Assay [3] has as its target C-X-C chemokine receptor type 4 (Homo sapiens) (UniProt P61073). Briefly: Antagonist activity against CXCR4 receptor (unknown origin) transfected in human HEK293T cells at 10 uM incubated for 15 mins in presence of AMD3100 by luminescence counter analysis. It counts as functional, cell-based. The gist of the method:
(§3)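 HEK293-T cells transiently transfected with CXCR4 and the GloSensor cAMP reporter, plated in DMEM with 1% dialyzed FBS. Test compound at 10 μM in 20 mM HEPES/HBSS, pH 7.4, 15 min at room temperature. Agonist mode: luciferin (4 mM final) plus 200 nM isoproterenol added, 20 min. Antagonist mode: compound 10 min, then reference agonist at EC80 for 10 min, then luciferin/isoproterenol. Luminescence read. CXCL12 (1 or 3 μM) is the agonist control and AMD3100 (10 μM) the antagonist control. n=2.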

Assay [4] deals with T1, G-protein coupled receptor 68. Kind of assay: Positive allosteric modulator activity at HA-tagged GPR68 expressed in human HEK293T cells assessed as activation of PKA at pH 7.4 by immunoblotting analysis. The format is cell-based. To be noted: filed as positive allosteric modulator. The gist of the method: as §1
The target of assay [5] is C-X-C chemokine receptor type 4 (Homo sapiens) (UniProt P61073). Kind of assay: Agonist activity against CXCR4 receptor (unknown origin) transfected in human HEK293T cells at 10 uM incubated for 15 mins in presence of CXCL12 by luminescence counter analysis. The format is functional, cell-based. The gist of the method: as §3
Sequence of C-X-C chemokine receptor type 4 (Homo sapiens) (P61073 whole entry): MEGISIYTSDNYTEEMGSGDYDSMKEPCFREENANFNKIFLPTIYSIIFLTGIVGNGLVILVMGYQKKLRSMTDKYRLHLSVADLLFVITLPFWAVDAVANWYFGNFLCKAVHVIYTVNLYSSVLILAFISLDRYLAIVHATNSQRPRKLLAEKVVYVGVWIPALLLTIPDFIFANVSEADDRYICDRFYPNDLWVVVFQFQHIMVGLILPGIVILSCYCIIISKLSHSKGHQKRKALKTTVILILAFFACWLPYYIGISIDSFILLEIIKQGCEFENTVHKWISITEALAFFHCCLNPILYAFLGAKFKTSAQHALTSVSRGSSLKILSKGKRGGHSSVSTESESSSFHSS
Assay [6] deals with T1, G-protein coupled receptor 68. Briefly: Binding affinity to GPR68 expressed in human HEK293T cells assessed as cAMP production in presence of H+ proton by Split-luciferase based luminescence counter analysis. The format is cell-based. Particulars: filed as positive allosteric modulator. The gist of the method: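 Proton concentration-response of GPR68 (wild type or E160A/K/Q, R189L/M, H269F mutants) in transiently transfected HEK293-T cells. Read-out: GloSensor cAMP, with luciferin loading 90 min at 37°C at pH 8.4. Run with and without increasing modulator concentrations; 20 min at room temperature before luminescence. Proton KA fixed to the proton EC50 without modulator. KB, τA, α, β fitted globally with an operational allosteric model. n=4.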

In assay [7] the target is T2, G-protein coupled receptor 65 (Homo sapiens, UniProt Q8IYL9). Briefly: Positive allosteric modulator activity at human GPR65 expressed in yeast assessed as Gq-yeast growth stimulation at 10 uM by microplate reader analysis. The gist of the method: as §2
T2 sequence (Q8IYL9 whole entry): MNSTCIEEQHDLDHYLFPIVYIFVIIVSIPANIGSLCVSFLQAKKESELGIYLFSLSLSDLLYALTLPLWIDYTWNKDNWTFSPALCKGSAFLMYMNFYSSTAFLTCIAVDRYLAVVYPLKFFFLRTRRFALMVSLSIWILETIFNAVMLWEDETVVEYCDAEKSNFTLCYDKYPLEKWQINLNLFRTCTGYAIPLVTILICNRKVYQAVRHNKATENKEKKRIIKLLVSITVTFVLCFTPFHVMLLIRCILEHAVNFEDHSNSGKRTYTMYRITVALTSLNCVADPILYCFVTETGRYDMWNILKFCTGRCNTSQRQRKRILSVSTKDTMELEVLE
The target of assay [8] is T1, G-protein coupled receptor 68. Briefly: Positive allosteric modulator activity at human GPR68 expressed in yeast assessed as Gq-yeast growth stimulation at 10 uM by microplate reader analysis. Particulars: filed as positive allosteric modulator. The gist of the method:
as §2

Assay [9] has as its target T2, G-protein coupled receptor 65. Kind of assay: Antagonist activity against GPR65 (unknown origin) transfected in human HEK293T cells incubated for 15 mins in presence of BTB09089 by luminescence counter analysis. The format is functional, cell-based. To be noted: filed as antagonist. The gist of the method: (§4)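 GloSensor split-luciferase cAMP assay. HEK293-T cells transiently co-transfected with GPR65 (wild type or the D153A, R187L, F242A or Y272A mutant) and GloSensor 7A reporter. Cells plated in DMEM with 1% dialyzed FBS for at least 6 h, then loaded with luciferin (4 mM, in drug buffer pH 8.4) for 90 min at 37°C. Compounds added at set pH in HBSS with 10 mM HEPES/10 mM MES, with TAPS for higher pH. Luminescence read after about 20 min at room temperature. Data normalized to buffer basal and fitted to a 4-parameter logistic.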

The target is the same in assay [10]. Briefly: Antagonist activity against GPR65 (unknown origin) transfected in human HEK293T cells incubated for 15 mins by luminescence counter analysis. It counts as functional, cell-based. Particulars: filed as antagonist. The gist of the method:
as §4

Calls of active or inactive are those of the source. The rule behind the calls is not given here.

T1 sequence (Q15743 whole entry): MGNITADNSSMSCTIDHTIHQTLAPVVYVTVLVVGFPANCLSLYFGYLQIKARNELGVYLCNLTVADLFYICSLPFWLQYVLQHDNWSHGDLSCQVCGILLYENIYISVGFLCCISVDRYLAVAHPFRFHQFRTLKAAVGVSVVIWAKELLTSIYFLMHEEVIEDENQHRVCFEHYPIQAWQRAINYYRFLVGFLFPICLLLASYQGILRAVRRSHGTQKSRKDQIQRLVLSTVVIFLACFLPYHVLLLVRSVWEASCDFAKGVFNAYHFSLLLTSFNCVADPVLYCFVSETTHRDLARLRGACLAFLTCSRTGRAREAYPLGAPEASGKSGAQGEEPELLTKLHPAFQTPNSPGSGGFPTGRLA

With `O=C1Nc2ccc(Cl)cc2C(c2ccccc2Cl)=NC1O` (stereo not given), the outcome in assay [1] and in [4] was Active. In addition, the outcome in assay [2], in [3], in assay [5] and in assay [7] was inactive. Besides, the pKb in assay [6] turned out to be 5.92. Moreover, the Activity in assay [8] is 2.
`Cc1nc(-c2ncccn2)sc1C(=O)O[C@@H](c1ccccc1)c1ccncc1`: the outcome in assay [9] and in assay [10] was Active.
